The values that follow come from ChEMBL document CHEMBL4261642, “Design, synthesis, and ex vivo evaluation of a selective inhibitor for retinaldehyde dehydrogenase enzymes” (Bioorg Med Chem, 2018).

Assay [1] addresses T1, Aldehyde dehydrogenase 1A1 (Gallus gallus, UniProt P27463).
T1 sequence (P27463 whole entry): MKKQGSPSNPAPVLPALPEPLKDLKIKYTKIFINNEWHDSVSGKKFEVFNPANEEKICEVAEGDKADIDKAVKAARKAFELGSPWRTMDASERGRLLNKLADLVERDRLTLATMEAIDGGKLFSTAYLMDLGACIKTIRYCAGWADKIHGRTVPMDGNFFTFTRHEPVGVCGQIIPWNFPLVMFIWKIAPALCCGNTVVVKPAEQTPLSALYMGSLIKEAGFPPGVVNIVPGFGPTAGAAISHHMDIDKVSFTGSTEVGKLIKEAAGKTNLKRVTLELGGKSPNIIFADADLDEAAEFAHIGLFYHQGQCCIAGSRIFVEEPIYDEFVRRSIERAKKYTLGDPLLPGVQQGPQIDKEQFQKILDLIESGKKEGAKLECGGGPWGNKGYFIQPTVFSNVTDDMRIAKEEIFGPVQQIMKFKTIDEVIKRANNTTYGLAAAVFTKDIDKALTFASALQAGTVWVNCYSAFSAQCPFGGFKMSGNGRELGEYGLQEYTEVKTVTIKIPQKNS
Description: Inhibition of N-terminal His6-tagged recombinant chick RALDH1 expressed in Escherichia coli BL21(DE3) cells using RAL as substrate preincubated for 20 mins followed by substrate addition and measured after 30 mins in presence of NADH by fluorescence assay. Put shortly: (§1)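 Purified His-tagged recombinant enzyme in dialysis buffer with 2 mM DTT. Amounts were chick RALDH1 2 μg (0.358 μM), chick RALDH2 0.5 μg (0.091 μM), chick RALDH3 2 μg (0.355 μM) and human RALDH2 1 μg (0.176 μM). Enzyme pre-incubated 20 min at 37°C with 0–10 μM inhibitor in DMSO. Reaction started with final 4 mM NAD+ in pyrophosphate pH 8.2 buffer plus 250 μM retinaldehyde, 30 min at 37°C. NADH read fluorimetrically (Ex/Em 540/590) against a standard curve. Triplicates, 3–5 experiments.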

Assay [2] addresses T2, Retinal dehydrogenase 2 (Homo sapiens, UniProt O94788).
T2 sequence (O94788 whole entry): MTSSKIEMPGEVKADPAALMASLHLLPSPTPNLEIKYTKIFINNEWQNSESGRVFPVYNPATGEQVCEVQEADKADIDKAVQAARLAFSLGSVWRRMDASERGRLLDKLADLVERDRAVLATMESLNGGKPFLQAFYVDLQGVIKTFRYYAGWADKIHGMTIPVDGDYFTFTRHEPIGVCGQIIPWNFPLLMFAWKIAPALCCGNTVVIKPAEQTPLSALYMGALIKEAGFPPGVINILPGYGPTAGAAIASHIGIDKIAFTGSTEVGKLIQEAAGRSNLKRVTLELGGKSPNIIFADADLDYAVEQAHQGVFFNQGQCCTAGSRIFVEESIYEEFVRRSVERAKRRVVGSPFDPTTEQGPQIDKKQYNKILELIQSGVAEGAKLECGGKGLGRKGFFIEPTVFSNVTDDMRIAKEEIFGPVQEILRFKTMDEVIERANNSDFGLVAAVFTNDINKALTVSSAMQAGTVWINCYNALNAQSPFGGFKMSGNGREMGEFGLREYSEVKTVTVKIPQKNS
The assay is described as follows: Inhibition of N-terminal His6-tagged recombinant human RALDH2 using RAL as substrate preincubated for 20 mins followed by substrate addition and measured after 30 mins in presence of NADH by fluorescence assay. Put shortly:
as §1

Assay [3] deals with T3, Aldehyde dehydrogenase, mitochondrial (Homo sapiens, UniProt P05091).
T3 sequence (P05091 whole entry): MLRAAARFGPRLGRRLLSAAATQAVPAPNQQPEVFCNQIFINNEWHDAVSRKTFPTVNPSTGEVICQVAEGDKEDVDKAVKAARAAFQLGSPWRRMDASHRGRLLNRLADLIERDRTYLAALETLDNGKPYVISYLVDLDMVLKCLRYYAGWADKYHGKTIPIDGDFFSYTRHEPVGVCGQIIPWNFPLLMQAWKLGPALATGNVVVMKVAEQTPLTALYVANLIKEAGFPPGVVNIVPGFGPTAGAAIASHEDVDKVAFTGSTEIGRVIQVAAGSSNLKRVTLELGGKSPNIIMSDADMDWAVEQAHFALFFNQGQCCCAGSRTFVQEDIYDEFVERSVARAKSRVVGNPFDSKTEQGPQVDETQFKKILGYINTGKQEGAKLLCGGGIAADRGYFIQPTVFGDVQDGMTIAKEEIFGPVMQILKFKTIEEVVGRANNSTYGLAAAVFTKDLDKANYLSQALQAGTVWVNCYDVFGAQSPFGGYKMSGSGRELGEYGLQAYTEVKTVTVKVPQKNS
Description: Inhibition of N-terminal His6-tagged recombinant human mitochondrial ALDH2 using propionaldehyde as substrate measured after 30 mins in presence of NADH by Morrison's plot analysis.

The target in assay [4] is T4, Retinal dehydrogenase 2 (Gallus gallus, UniProt O93344).
T4 sequence (O93344 whole entry): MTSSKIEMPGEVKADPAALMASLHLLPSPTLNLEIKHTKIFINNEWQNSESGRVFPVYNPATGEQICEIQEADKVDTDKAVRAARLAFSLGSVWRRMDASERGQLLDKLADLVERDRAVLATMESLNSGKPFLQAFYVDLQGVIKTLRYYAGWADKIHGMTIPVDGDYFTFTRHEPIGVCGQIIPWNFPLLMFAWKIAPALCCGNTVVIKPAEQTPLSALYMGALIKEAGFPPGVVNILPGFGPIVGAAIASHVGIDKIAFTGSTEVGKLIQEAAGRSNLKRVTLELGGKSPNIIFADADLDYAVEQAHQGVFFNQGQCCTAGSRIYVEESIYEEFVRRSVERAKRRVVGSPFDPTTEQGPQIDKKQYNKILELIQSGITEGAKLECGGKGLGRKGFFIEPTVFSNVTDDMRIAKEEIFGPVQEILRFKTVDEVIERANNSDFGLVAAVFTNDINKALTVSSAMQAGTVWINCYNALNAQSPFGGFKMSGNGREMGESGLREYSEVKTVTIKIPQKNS
Description: Inhibition of N-terminal His6-tagged recombinant chick RALDH2 expressed in Escherichia coli BL21(DE3) cells up to 500 nM using RAL as substrate preincubated up to 40 mins followed by substrate addition and measured after 30 mins in presence of NADH by fluorescence assay. Put shortly:
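Chick RALDH2 pre-incubated 10, 20 and 40 min with 0–500 nM inhibitor, then assayed with retinaldehyde/NAD+ by fluorimetric NADH. kobs taken from linear regression of log % activity remaining versus pre-incubation time. KI and kinact obtained by nonlinear regression of kobs versus inhibitor concentration.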

Assay [5] concerns the target T5, Retinal dehydrogenase 2 (Gallus gallus) (UniProt O93344).
T5 sequence (whole entry): T4 sequence (O93344 whole entry)
The assay is described as follows: Inhibition of chick RALDH2 expressed in doxycycline-inducible HEK293 cells assessed as inhibition of ATRA synthesis at 2 uM after 24 hrs in presence of ATRA and NAD+. The format is cell-based.

In assay [6] the target is T4, Retinal dehydrogenase 2. The assay is described as follows: Inhibition of RALDH2 in living intact choroid isolated from 4 day recovering chick eyes assessed as inhibition of ATRA synthesis after 24 hrs in presence of […].
For assay [7], the target named is T6, Retinal dehydrogenase 2 (Homo sapiens) (UniProt O94788).
T6 sequence (whole entry): T2 sequence (O94788 whole entry)
The assay is described as follows: Inhibition of RALDH2 (unknown origin) […] assessed as time dependence ratio (kinact/KI).

Molecules are shown by their SMILES.

Broadly, the IC50 is the midpoint of a concentration-inhibition curve. One may read the Ki as a dissociation constant, usually derived from enzyme kinetics or from competition with a known ligand. A word on the inhibition: it is the change of the read-out against control, counted positive when it falls. Broadly, the EC50 is the concentration at which the effect is half-maximal. One may read the kinact/KI as the maximal inactivation rate divided by the concentration that gives half of it. With `CC1=C(/C=C/C(C)=C/C=C/C(C)=C/C(=O)C(Cl)Cl)C(C)(C)CCC1`, the IC50 in assay [1] is 435 nM; at Retinal dehydrogenase 2 [2] it was 191 nM. The Ki result is “Not Active” in assay [3] and 128 nM at Retinal dehydrogenase 2 [4]. In addition, the inhibition in assay [5] amounted to 93%. Further, the EC50 at Retinal dehydrogenase 2 [6] was 120 nM. Besides, the kinact/KI in assay [7] lay within 1550 to 233000 M⁻¹ s⁻¹.
